Results: ChEMBL document CHEMBL5325427
Converted amounts (≈) assume the structure as drawn. The source made the active and inactive calls. The calls are words filed in the database; no cut-off is given here.

Key:
[1] = Toxicity in Balb/c mouse assessed as histological changes in spleen by measuring toxicity score at 12.5 to 25 mg/kg by H and E staining based analysis; assay type: organism-based; details: in vivo, dose 12.5-25 mg/kg
[2] = system: SARS-CoV-2; test: Antiviral activity against SARS- CoV-2 infected in Vero E6 cells assessed as viral replication pretreated with cells for 24 hrs followed by viral infection for 1 hr and measured after 1 hr by plaque assay relative to control; assay type: functional, Severe acute respiratory syndrome coronavirus 2; details: time 26 hrs
[3] = Toxicity in Balb/c mouse assessed as effect on ALT at 12.5 to 25 mg/kg; assay type: organism-based; details: in vivo, dose 12.5-25 mg/kg
How it was run: (§1)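 Female Balb/c mice were randomised to vehicle (0.5% DMSO in PBS) or 12.5 or 25 mg/kg intraperitoneally daily for 14 days, then followed 12 days after treatment. Body weight, haematology and blood chemistry were compared with vehicle controls; n = 3–5.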

[4] = Toxicity in Balb/c mouse assessed as change in histological variation in kidney at 12.5 to 25 mg/kg by H and E staining based analysis; assay type: organism-based; details: in vivo, dose 12.5-25 mg/kg
How it was run: (§2)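 After the 14-day daily intraperitoneal dosing (12.5 or 25 mg/kg, female Balb/c), liver, kidney, spleen, heart and lung were fixed 24 h in 10% neutral-buffered formalin and paraffin-embedded. Sections of 4 μm were stained with H&E. Lesions were scored nil 0, mild 1, moderate 2, severe 3.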

[5] = Permeability of the compound across apical to basolateral side in human Caco-2 cells at pH 6.5 to 7.4; assay type: ADME, cell-based; details: Caco-2, pH 6.5, read-out: permeability
How it was run: (§3)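 Caco-2 cells (0.5 × 10^6/well) were grown 7 days on collagen-coated transwell filters. Compound was dosed at 50, 75 and 100 μM input in 1% DMSO/HBSS, apical pH 6.5 and basolateral pH 7.4. Samples were taken every 30 min for 2 h in duplicate and quantified by LC/MS/MS. Papp was calculated from receiver concentration, time, area and mid-point donor and receiver concentrations. Monolayer integrity required fluorescein Papp below 1.5 × 10−6 cm/s.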

[6] = system: SARS-CoV-2; test: Antiviral activity against SARS- CoV-2 infected in Vero E6 cells assessed as viral adsorption pretreated with cells for 24 hrs followed by viral infection and measured after 1 hr by crystal violet staining based analysis relative to control; assay type: functional, Severe acute respiratory syndrome coronavirus 2; details: time 25 hrs
[7] = system: Vero C1008; test: Cytotoxicity against African green monkey Vero E6 cells measured after 72 hrs by crystal violet staining based analysis; assay type: toxicity, cell-based; details: chlorocebus sabaeus, vero c1008, 72 h
How it was run: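 Vero-E6 cells were seeded at 3 × 10^5 cells/mL, grown 24 h at 37 °C with 5% CO2, then given graded compound concentrations in triplicate for 72 h. Stocks were made in 10% DMSO in DMEM. Cells were fixed in 10% formalin, stained with 0.1% crystal violet, dissolved in methanol and read at A570. CC50 was taken by nonlinear regression of log concentration versus normalised response against untreated cells.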

[8] = Toxicity in Balb/c mouse assessed as histological changes in liver by measuring toxicity score at 12.5 mg/kg by H and E staining based analysis; assay type: organism-based; details: in vivo; how it was run: as §2
[9] = Toxicity in Balb/c mouse assessed as histological changes in liver by measuring toxicity score at 25 mg/kg by H and E staining based analysis; assay type: organism-based; details: in vivo; how it was run: as §2
[10] = Selectivity index, ratio of CC50 for African green monkey Vero E6 cells to IC50 for antiviral activity against MERS-CoV NRCE-HKU270 infected in Vero E6 cells; assay type: toxicity, cell-based, Vero C1008; details: read-out: Ratio CC50/IC50
[11] = Permeability of the compound across apical to basolateral side in human Caco-2 cells assessed as drug recovery at pH 6.5 to 7.4; assay type: ADME, cell-based; details: Caco-2, pH 6.5, read-out: Drug recovery; how it was run: as §3
[12] = Aqueous solubility of the compound in PBS buffer at pH 7.4 at 200 uM by microplate reader method; assay type: physicochemical
[13] = Toxicity in Balb/c mouse assessed as effect on body weight loss at 25 to 100 mg/kg, ip administered as single dose measured upto 15 days; assay type: organism-based; details: in vivo, 360 h, dose 25-100 mg/kg, time < 15 day
[14] = Toxicity in Balb/c mouse assessed as change in histological variation in spleen at 12.5 to 25 mg/kg by H and E staining based analysis; assay type: organism-based; details: in vivo, dose 12.5-25 mg/kg; how it was run: as §2
[15] = Toxicity in Balb/c mouse assessed as reduction in platelet population at 25 mg/kg; assay type: organism-based; details: in vivo
[16] = Toxicity in Balb/c mouse assessed as effect on albumin at 12.5 to 25 mg/kg; assay type: organism-based; details: in vivo, dose 12.5-25 mg/kg; how it was run: as §1
[17] = Toxicity in Balb/c mouse assessed as effect on glucose at 12.5 to 25 mg/kg; assay type: organism-based; details: in vivo, dose 12.5-25 mg/kg; how it was run: as §1
[18] = Toxicity in Balb/c mouse assessed as effect on total bilirubin at 12.5 to 25 mg/kg; assay type: organism-based; details: in vivo, dose 12.5-25 mg/kg; how it was run: as §1
[19] = system: SARS-CoV-2; test: Antiviral activity against SARS CoV-2 infected in human Caco-2 cells assessed as reduction in INF-alpha expression at 20 ug/ml preincubated with cells for 24 hrs followed by viral infection and measured after 1 to 3 hrs by real-time PCR assay; assay type: functional, organism-based; details: Severe acute respiratory syndrome coronavirus 2, dose 20.0 µg/ml, time 25-28 hrs
[20] = Selectivity index, ratio of CC50 for African green monkey Vero E6 cells to IC50 for antiviral activity against SARS-CoV-2 NRC-03-nhCoV infected in african green monkey Vero E6 cells; assay type: toxicity, cell-based, Vero C1008; details: read-out: Ratio CC50/IC50
[21] = biological target: Replicase polyprotein 1ab (Severe acute respiratory syndrome coronavirus 2, UniProt P0DTD1); test: Inhibition of recombinant SARS CoV-2 PL protease assessed as deubiquitination activity using ubiquitinated fluorogenic as substrate incubated for 2 hrs followed by substrate addition for 1 hr by synergy TM HTX microplate reader analysis
[22] = Toxicity in Balb/c mouse assessed as effect on AST at 12.5 to 25 mg/kg; assay type: organism-based; details: in vivo, dose 12.5-25 mg/kg; how it was run: as §1
[23] = system: SARS-CoV-2; test: Antiviral activity against SARS CoV-2 infected in human Caco-2 cells assessed as reduction in OAS1 expression at 20 ug/ml preincubated with cells for 24 hrs followed by viral infection and measured after 3 to 12 hrs by real-time PCR assay; assay type: functional, organism-based; details: Severe acute respiratory syndrome coronavirus 2, dose 20.0 µg/ml, time lower 27.0 hrs, time upper […]
[24] = Stability in CD-1 mouse liver microsomes assessed as compound remaining at 1 uM measured after 60 mins in absence of NADPH by LC-MS-MS analysis; assay type: ADME, Microsome; details: read-out: Stability
How it was run: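 Compound was incubated in liver microsomes without NADPH. Percent remaining was measured after 60 min.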

[25] = system: SARS-CoV-2; test: Antiviral activity against SARS CoV-2 HCoV-19/Egypt/NRC-1/2020 infected in human Caco-2 cells assessed as reduction in viral ORFb1 RNA expression at 20 ug/ml pre-infected with virus for 1 hr followed by cell addition for 1 hr and measured after 1 to 12 hrs by RT-PCR analysis; assay type: functional, organism-based; details: Severe acute respiratory syndrome coronavirus 2, dose 20.0 µg/ml, time 3-14 hrs
[26] = Toxicity in Balb/c mouse assessed as histological changes in heart by measuring toxicity score at 12.5 to 25 mg/kg by H and E staining based analysis; assay type: organism-based; details: in vivo, dose 12.5-25 mg/kg; how it was run: as §2
[27] = Toxicity in Balb/c mouse assessed as effect on urea at 12.5 to 25 mg/kg; assay type: organism-based; details: in vivo, dose 12.5-25 mg/kg; how it was run: as §1
[28] = system: Middle East respiratory syndrome-related coronavirus; test: Antiviral activity against MERS-CoV NRCE-HKU270 infected in Vero E6 cells assessed as inhibition of viral growth; assay type: functional, organism-based; details: NRCE-HKU270, Vero C1008

COc1ccc2[nH]c3c(c2c1)C[C@]1(OC)CC[C@H]2c4[nH]c5ccccc5c4CCN2[C@@H]1C3
Activity [1]: 0
Activity [2]: 8.5%
Activity [3]: Non-Toxic
Activity [4]: Non-Toxic
Papp A→B [5]: 5.9 ×10⁻⁶ cm/s
Activity [6]: 2.5%
CC50 [7]: 55.63 µg/mL (≈ 130 µM)
Activity [8]: 0
Activity [9]: 0
selectivity ratio [10]: 8.96
recovery [11]: 77%
solubility at 200 µM [12]: 166 µM (≈ 71 µg/mL)
Activity [13]: Non-Toxic
Activity [14]: Non-Toxic
Activity [15]: Non-Toxic
Activity [16]: Non-Toxic
Activity [17]: Non-Toxic
Activity [18]: Non-Toxic
Activity [19]: Active
selectivity ratio [20]: 4.6
IC50 [21]: 386 µM
Activity [22]: Non-Toxic
Activity [23]: Active
remaining at 1 h, 1 µM [24]: 108%
Activity [25]: Active
Activity [26]: 0
Activity [27]: Non-Toxic
IC50 [28]: 6.21 µg/mL (≈ 14.5 µM)
